Shown are actives, neighbours in structure and some others; about 4.1% of the full set was active somewhere.
KCNQ1 inh – human KCNQ1 channel inhibition; P51787; CHO-K1 KCNQ1, FluxOR thallium flux fluorescence; active compounds read high; B-score at 10 µM; hit rate 1.3% among 310,000; AID 2642;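 active means compounds whose thallium flux B-score, printed positive for inhibition, exceeds three library SD while starting fluorescence stays within three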;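 further: channel opened by potassium depolarization with thallium stimulus after 20 min compound exposure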
KCNK9 block – inhibitors of human KCNK9 two-pore domain potassium channel. Q9NPC2. hit rate 1.2% among 310,000. B-score at 10 µM. HEK293 KCNK9, FluxOR thallium flux fluorescence; active compounds read low;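 active means ratio B-score over 3 SD below the library mean, with starting fluorescence within 5 SD of its mean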;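 further: negative B-score means less thallium flux so channel inhibition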
Target sequence (Q9NPC2 whole entry, looked up, the tested form may be a part): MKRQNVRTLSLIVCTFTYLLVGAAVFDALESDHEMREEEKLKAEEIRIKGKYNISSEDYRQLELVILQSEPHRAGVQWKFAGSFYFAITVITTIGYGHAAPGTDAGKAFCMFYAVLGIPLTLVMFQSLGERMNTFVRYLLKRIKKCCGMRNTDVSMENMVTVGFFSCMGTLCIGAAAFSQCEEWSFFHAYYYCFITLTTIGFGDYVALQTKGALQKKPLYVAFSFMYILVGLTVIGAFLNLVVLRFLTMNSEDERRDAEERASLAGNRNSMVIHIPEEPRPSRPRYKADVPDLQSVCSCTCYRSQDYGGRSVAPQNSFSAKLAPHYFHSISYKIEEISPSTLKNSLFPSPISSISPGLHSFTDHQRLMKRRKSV
KCNK3 inh – human KCNK3 channel inhibition, primary screen | O14649 | B-score at 10 µM | CHO-KCNK3 thallium flux, FluxOR fluorescence; active compounds read low | AID 602410 | hit rate 0.84% among 340,000;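 active means B-score under library mean minus 4 SD, starting fluorescence ratio at most library mean plus 5 SD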;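 further: more negative B-score means stronger inhibition of thallium flux through KCNK3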
KCNQ1 pot – potentiates or activates the human KCNQ1 potassium channel. P51787. CHO-K1 KCNQ1, thallium flux FluxOR fluorescence; active compounds read high. B-score at 10 µM. hit rate 0.35% among 310,000;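 active means fluorescence ratio B-score, a plate-corrected score, at least three library SD, with initial intensity B-score within 5 SD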
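Doses: Single concentration per compound, DMSO matched to controls | Test system: KCNQ1-transfected CHO-K1 cells | Timing: 90 min dye loading and 20 min compound exposure, both at room temperature | Measured by: Kinetic FluxOR thallium fluorescence, 10-s 1-Hz baseline, 110-s post-stimulus read | Medium: Assay buffer with matched DMSO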
hERG rescue – shields human hERG channel from block by proarrhythmic agents; Q12809; CHO-hERG, FluxOR thallium flux, dofetilide IC70 present; hit rate 0.51% among 310,000; activation (rescue from dofetilide block), less the hit threshold, % at 10 µM;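 active means activation above the mean of controls blocked by dofetilide plus 5 SD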;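 further: thallium influx through hERG after potassium depolarization seen as dye fluorescence rise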
Cl transport mod – KCC2 (human) Cl- transport modulation. Q9H2X9. KCC2 cells, thallium flux FluoZin-2 fluorescence. B-score of Tl+ flux slope (higher = more flux/activation; lower = inhibition) at 10 µM. hit rate 2.2% among 190,000;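 active means thallium flux slope and its plate-corrected score both differing from the plate sample mean at a set confidence after two filtering rounds, in either direction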;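 further: slope of fluorescence scaled to starting intensity during 10 to 20 s after thallium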
KCNK9 block conf – confirmation of human KCNK9 potassium channel inhibitors; shares compounds with KCNK9 block; HEK293 KCNK9 cells, FluxOR thallium flux fluorescence; inhibition, % at 10 µM; hit rate 43% among 4,900; AID 492992;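 active means thallium signal inhibited by more than 5 SD of the compound-free buffer control wells, on both duplicate plates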;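 further: 0% = assay buffer control wells without compound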
Kir2-1 spec – selectivity of KCNK9 modulators against mouse Kir2.1 | shares compounds with KCNK9 block | hit rate 4% among 4,900 | Kir2.1 cells, FluxOR thallium flux fluorescence | inhibition, % at 10 µM | AID 492993;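 active means thallium signal drop more than 5 SD beyond the mean of the no-compound control wells, seen in both duplicate plates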;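 further: signal is fluorescence rise after thallium addition divided by baseline fluorescence; plate controls were assay buffer only for no effect and full block by chlorpromazine control for full effect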
HEK293 Tl ctr – second counter-screen for KCNK9 modulators: effect in non-induced cells; hit rate 40% among 4,900; shares compounds with KCNK9 block; inhibition, % at 10 µM; non-induced KCNK9-HEK293, FluxOR thallium flux;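 active means thallium signal drop beyond 5 SD of the untreated control mean, on both duplicate plates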;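 further: plate controls were buffer only IC0 wells for no effect and SID17386958 at its maximal inhibitory level for full effect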
* marks the source's active call; other numbers are inactive results.

How did COC(=O)c1[nH]c2cc(C)ccc2c1NC(=O)CN1CCN(C(=O)c2ccco2)CC1 do in these assays?
KCNQ1 inh: inactive; KCNK9 block: inactive; KCNK3 inh: inactive; KCNQ1 pot: inactive; hERG rescue: -2; Cl transport mod: 0.74

How did CN(C(=O)CCn1c(=S)oc2ccccc21)c1ccc(F)cc1 do in these assays?
KCNQ1 inh: inactive; KCNK9 block: inactive; KCNK3 inh: inactive; KCNQ1 pot: inactive; hERG rescue: -12; Cl transport mod: -2.2

How did O=C(COC(=O)c1ccco1)Nc1nnc(-c2ccccc2)o1 do in these assays?
KCNQ1 inh: inactive; KCNK9 block: inactive; KCNK3 inh: inactive; KCNQ1 pot: inactive; hERG rescue: -13

Results for CCN(CC)CCOc1ccc(/C(=C(/Cl)c2ccccc2)c2ccccc2)cc1 ?
KCNQ1 inh: 8*; KCNK9 block: inactive; KCNK3 inh: inactive; KCNQ1 pot: inactive; hERG rescue: -32; Cl transport mod: 1.5; KCNK9 block conf: inactive; Kir2-1 spec: inactive; HEK293 Tl ctr: inactive

How did CCCCOC(=O)C1=C(C)NC(=O)NC1c1ccc2c(c1)OCO2 (stereo not drawn) do in these assays?
KCNK3 inh: inactive

What do the screens show for `CSCC(C)N1CCC(Oc2cccc(C(=O)NCc3ccccn3)c2)CC1` (stereo not drawn)?
KCNQ1 inh: inactive; KCNK9 block: inactive; KCNK3 inh: inactive; KCNQ1 pot: inactive; hERG rescue: -13

What do the screens show for `CC(=O)N1c2c(ccc3ccccc23)C(C)CC12CCCCC2` (stereo not drawn)?
KCNQ1 inh: inactive; KCNK9 block: -14*; KCNK3 inh: inactive; KCNQ1 pot: inactive; hERG rescue: -6; KCNK9 block conf: 49%*; Kir2-1 spec: inactive; HEK293 Tl ctr: 47%*

Results for O=C(O)C1=C(C2CCCCC2)C(=O)c2ccccc21 ?
KCNK3 inh: inactive

Results for COc1ccc(C(=O)NCc2ccc3c(c2)OCO3)c(OC)c1 ?
KCNQ1 inh: inactive; KCNK9 block: inactive; KCNK3 inh: inactive; KCNQ1 pot: inactive; hERG rescue: -4

What do the screens show for `O=C(c1ccccc1)c1ccccc1NC(=O)C1CCCN1Cc1ccccc1` (stereo not drawn)?
KCNQ1 inh: inactive; KCNK9 block: -9.5*; KCNK3 inh: inactive; KCNQ1 pot: inactive; hERG rescue: -11; Cl transport mod: -1; KCNK9 block conf: 58%*; Kir2-1 spec: inactive; HEK293 Tl ctr: 38%*

How did Nn1c(SCC(=O)NC2CCS(=O)(=O)C2)nnc1-c1cccs1 (stereo not drawn) do in these assays?
KCNQ1 inh: inactive; KCNK9 block: inactive; KCNK3 inh: inactive; KCNQ1 pot: inactive; hERG rescue: -4; Cl transport mod: 0.54

Results for CCOC(=O)c1cccc(N/C=C/C(=O)c2ccc(OC)c(OC)c2)c1 ?
KCNQ1 inh: inactive; KCNK9 block: -16*; KCNK3 inh: inactive; KCNQ1 pot: inactive; hERG rescue: 4; KCNK9 block conf: 76%*; Kir2-1 spec: inactive; HEK293 Tl ctr: 38%*

How did Cc1c(/C=N/O)c2ccccn2c1C(=O)c1ccc(F)cc1 do in these assays?
KCNQ1 inh: inactive; KCNK9 block: inactive; KCNK3 inh: inactive; KCNQ1 pot: inactive; hERG rescue: -4

Results for COc1ccc(S(=O)(=O)N/N=C(/C)c2ccc(Cl)cc2)cc1 ?
KCNQ1 inh: inactive; KCNK9 block: inactive; KCNK3 inh: inactive; KCNQ1 pot: inactive; hERG rescue: -9

What do the screens show for `CCOc1cc(C2Nc3ccccc3C(=O)N2c2ccccc2)c(Br)cc1OCC(=O)O` (stereo not drawn)?
KCNQ1 inh: inactive; KCNK9 block: inactive; KCNK3 inh: inactive; KCNQ1 pot: inactive; hERG rescue: -7; Cl transport mod: 0.59

How did CCC(C)n1c(SCC(=O)Nc2ccccc2C(F)(F)F)nc2ccsc2c1=O (stereo not drawn) do in these assays?
KCNQ1 inh: inactive; KCNK9 block: -8.9*; KCNK3 inh: inactive; KCNQ1 pot: inactive; hERG rescue: -10; Cl transport mod: -0.83; KCNK9 block conf: 26%*; Kir2-1 spec: inactive; HEK293 Tl ctr: 26%*

What do the screens show for `O=C(O)c1cccc(Nc2ccnc(Nc3cccc(C(=O)O)c3)n2)c1`?
KCNQ1 inh: inactive; KCNK9 block: inactive; KCNK3 inh: inactive; KCNQ1 pot: inactive; hERG rescue: -3

How did Nc1c(C(=O)N/N=C/c2cccnc2)oc2nc(-c3ccccc3)cc(-c3ccco3)c12 do in these assays?
KCNQ1 inh: 6*; KCNK9 block: -11*; KCNK3 inh: inactive; KCNQ1 pot: inactive; hERG rescue: -14; Cl transport mod: -0.67; KCNK9 block conf: inactive; Kir2-1 spec: inactive; HEK293 Tl ctr: 31%*

How did Cc1ccc(OCCN(C)C(=O)c2cc(COc3ccc(F)cc3F)on2)cc1 do in these assays?
KCNQ1 inh: inactive; KCNK9 block: inactive; KCNK3 inh: inactive; KCNQ1 pot: inactive; hERG rescue: -14; KCNK9 block conf: inactive; Kir2-1 spec: inactive; HEK293 Tl ctr: inactive

Results for CN(C)/C=C1\C(=O)ON=C1c1ccccc1 ?
KCNQ1 inh: inactive; KCNK9 block: inactive; KCNK3 inh: inactive; KCNQ1 pot: inactive; hERG rescue: -5; Cl transport mod: -0.52

Results for Cc1ccc(N2C(=O)c3cccc4c([N+](=O)[O-])ccc(c34)C2=O)c2cccnc12 ?
KCNQ1 inh: inactive; KCNK9 block: inactive; KCNK3 inh: inactive; KCNQ1 pot: inactive; hERG rescue: -7; Cl transport mod: 0

What do the screens show for `Cc1ccc(SCCNC(=O)c2ccc([N+](=O)[O-])c(C)c2)cc1`?
KCNQ1 inh: inactive; KCNK9 block: inactive; KCNK3 inh: inactive; KCNQ1 pot: inactive; hERG rescue: -7; KCNK9 block conf: inactive; Kir2-1 spec: inactive; HEK293 Tl ctr: inactive

Bioassay records (PubChem)
